The text below walks through data of ChEMBL document CHEMBL1146308 (Bioorg Med Chem, 2007).

The subject of test [1] is PC-12. Nature of the test: Inhibition of amyloid beta peptide-induced redox disequilibrium assessed as decrease in SOD activity in PC12 cells. In kind it is functional, cell-based. The following applies: Rattus norvegicus.
In test [2] the test system is PC-12. Nature of the test: Inhibition of amyloid beta peptide-induced redox disequilibrium assessed as decrease in MDA level in PC12 cells. It counts as functional, cell-based. The following applies: Rattus norvegicus.
In test [3] the test system is PC-12. As to the kind of experiment: Reduction of amyloid beta peptide-induced cytotoxicity in PC12 cells. It counts as functional, cell-based. To be noted: Rattus norvegicus.
The species named for test [4] is Mus musculus. Nature of the test: Neuroprotection against scopolamine-induced spartial performance deficits in mouse by water maze test. In kind it is functional, organism-based.
The species entered for test [5] is Rattus norvegicus. As to the kind of experiment: Selectivity ratio of IC50 for rat BuChE to rat IC50 for AchE. The method, boiled down: (§1)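 Modified Ellman colorimetric cholinesterase assay. The AChE source was rat cortex homogenate and the BuChE source was rat serum. Inhibition was measured against each enzyme, and selectivity was taken as the BuChE IC50 over the AChE IC50.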

The target of test [6] is Butyrylcholinesterase (Rattus norvegicus, UniProt Q9JKC1). As to the kind of experiment: Inhibition of BuChE in rat serum. In kind it is cell-free. In short, it runs like this: as §1
Chain of Butyrylcholinesterase (Q9JKC1 whole entry): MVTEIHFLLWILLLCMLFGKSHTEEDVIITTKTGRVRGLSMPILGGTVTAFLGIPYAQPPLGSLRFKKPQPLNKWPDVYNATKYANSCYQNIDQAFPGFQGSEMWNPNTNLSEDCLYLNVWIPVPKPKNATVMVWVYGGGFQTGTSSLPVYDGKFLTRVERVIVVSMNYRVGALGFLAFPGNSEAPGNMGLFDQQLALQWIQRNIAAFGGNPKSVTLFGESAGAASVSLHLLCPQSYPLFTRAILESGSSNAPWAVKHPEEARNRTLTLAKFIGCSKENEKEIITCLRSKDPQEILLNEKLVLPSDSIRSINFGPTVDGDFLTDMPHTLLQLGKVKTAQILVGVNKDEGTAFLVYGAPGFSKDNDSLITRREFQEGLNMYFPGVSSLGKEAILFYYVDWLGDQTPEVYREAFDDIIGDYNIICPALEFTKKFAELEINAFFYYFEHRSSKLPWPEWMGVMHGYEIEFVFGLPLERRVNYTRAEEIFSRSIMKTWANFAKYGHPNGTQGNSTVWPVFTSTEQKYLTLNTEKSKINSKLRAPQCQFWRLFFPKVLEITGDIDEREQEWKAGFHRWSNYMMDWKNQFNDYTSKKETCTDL
The test system of test [7] is PC-12. As to the kind of experiment: Inhibition of amyloid beta peptide-induced redox disequilibrium assessed as increase in GSHPx activity in PC12 cells. The following applies: Rattus norvegicus. In kind it is functional, cell-based.
Test [8] deals with PC-12. As to the kind of experiment: Inhibition of staurosporine-induced apoptosis in PC12 cells. In kind it is functional, cell-based. The following applies: Rattus norvegicus.
The target in test [9] is T1, Acetylcholinesterase (Rattus norvegicus, UniProt P37136).
T1 sequence (P37136 whole entry): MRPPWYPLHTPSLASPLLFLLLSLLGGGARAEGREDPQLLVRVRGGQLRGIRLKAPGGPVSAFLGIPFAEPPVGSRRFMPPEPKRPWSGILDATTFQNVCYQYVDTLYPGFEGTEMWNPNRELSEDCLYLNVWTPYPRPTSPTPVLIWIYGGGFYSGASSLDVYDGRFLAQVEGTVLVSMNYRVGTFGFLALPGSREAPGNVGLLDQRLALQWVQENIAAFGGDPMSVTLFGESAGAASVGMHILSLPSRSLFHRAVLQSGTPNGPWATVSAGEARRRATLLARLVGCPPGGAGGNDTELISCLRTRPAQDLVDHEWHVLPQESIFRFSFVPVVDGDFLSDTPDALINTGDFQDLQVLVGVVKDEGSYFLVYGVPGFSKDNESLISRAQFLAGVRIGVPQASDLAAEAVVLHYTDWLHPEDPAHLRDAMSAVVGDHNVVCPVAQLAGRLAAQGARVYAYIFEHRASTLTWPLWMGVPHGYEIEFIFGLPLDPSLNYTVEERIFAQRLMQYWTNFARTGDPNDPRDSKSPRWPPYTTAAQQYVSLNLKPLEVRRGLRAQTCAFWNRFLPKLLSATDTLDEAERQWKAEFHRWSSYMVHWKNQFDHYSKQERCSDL
As to the kind of experiment: Inhibition of AChE in rat cortex […].

Structures are written as SMILES. Activity calls are given as the source filed them. The rule behind the calls is not given here.

Consider `CC1=C[C@H]2Cc3[nH]c(=O)ccc3[C@@]3(C1)[C@@H]2CCCN3C(=O)CCN(C)CCCCCCCCCCN(C)CCC(=O)N1CCC[C@@H]2[C@H]3C=C(C)C[C@]21c1ccc(=O)[nH]c1C3`, for which the result in [1], in test [2], in test [3], in [4], in [7] and in test [8] was Active. In test [5], the Ratio IC50 was determined as 5510. Further, the IC50 (as a rule, the midpoint of a concentration-inhibition curve) in test [6] turned out to be 65 µM; in test [9], 0.0118 µM.
